Data: ChEMBL document CHEMBL4513216, “Probing the Open Global Health Chemical Diversity Library for Multistage-Active Starting Points for Next-Generation Antimalarials” (ACS Infect Dis, 2020)

Experiment: Toxicity liver stage against HepG2, at 10uM
Type: cell-based
Parameters: test concentration 10 uM, cell line HepG2-A16-CD81EGFP
Settings: human, HepG2-A16-CD81EGFP cells; read-out: INHIBITION
How it was run: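 Uninfected HepG2-A16-CD81EGFP cells, 3 × 10^3 per well, 1536-well, plated on prespotted compound at 10 μM final, parasite-free screening media added to match infected plates; puromycin 10 μM positive, DMSO 0.5% negative; run in parallel with 48 h PbLuc assay at 37 °C, 5% CO2; viability by CellTiter-Glo luminescence, normalized to controls.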

Structure (SMILES) | cytotoxicity at 10 µM [%]
O=C(c1cnc(-c2noc3cc(N4CCCC4)ccc23)s1)N1CCCC1 | -3.83
CNC(=O)N1CC[C@@H]2CN(CCc3cccc(OC)c3)S(=O)(=O)[C@@H]2CC1 | -1.46
COCCN1C2(CCN(C(=O)c3cccs3)C2)c2ccccc2S1(=O)=O (stereo not drawn) | -131
Cc1cc(=O)[nH]c(=O)n1COCCOCc1ccccc1 | 3.36
CCCc1noc(-c2ccc(-n3ncc(C(=O)O)c3C)nc2)n1 | -1.4
Cc1nn(Cn2ccc(C(=O)N3CCCC3)n2)c(C)c1Cl | 0.748
CCn1ncc2c(C(F)F)cc(-c3ccn(C)n3)nc21 | -1.21
Cc1cc(NC(=O)CN2CCN(C3CCCC3)C(=O)C2)nn1C | 0.825
Cc1cc(C(F)F)nn1CC(=O)NCc1nccn1C | -2.17
Nc1nc(N)c2c(n1)OC1(COCCN(Cc3nccs3)C1)C2 (stereo not drawn) | -0.56
O=C(O)C1CN(c2cncc(Cc3ccccc3)n2)C1 | 0.885
CC1CCN(Cc2c(C(C)C)[nH]c3ncccc23)CC1 | -6.43
CCN(CC)C(=O)CN1CCC(c2nc(C)c3c(n2)N(C)CCC3)CC1 | 4.14
CC(C)OCC(=O)N1CCC(c2ncncc2-c2ccnc(N)c2)C1 (stereo not drawn) | -2.44
Clc1ccc(CN(CCN2CCOCC2)Cc2cccnc2)cc1Cl | -9.96
CC(O)c1cn(Cc2ccc(Cl)cc2Cl)nn1 (stereo not drawn) | 15.5
Cn1cc(NCCOc2ccc(F)cc2)cn1 | -1.51
CC(C)(C)SCC(=O)Nc1cc(-n2nnnc2C2CC2)ccc1F | -12
CSc1cc2c(cc1NC(=O)NCc1ccncc1)OCCO2 | 7.55
CCC(CO)Nc1nc(C(F)F)nc2ccccc12 (stereo not drawn) | 1.26
CCOC(C)c1nccn1Cc1noc(CC)n1 (stereo not drawn) | -9.06
CN1CCN(C2CCN(Cc3noc(-c4ccccc4)n3)CC2)C1=O | 9.5
CC(C)C(N)C1=NC(=C2N=CN=N2)NO1 (stereo not drawn) | 8.86

Structure (SMILES) | cytotoxicity at 10 µM [%]
CCOCCC(=O)N1CCCC(c2cc(C(F)(F)F)[nH]n2)C1 (stereo not drawn) | -0.819
O=C1CC(C(=O)NCc2ccccc2Oc2ccccc2F)CCN1 (stereo not drawn) | -2.81
Cc1nc(C(=O)N2CCCC(c3nc(C(C)C)cs3)C2)c[nH]1 (stereo not drawn) | -41.7
Cc1ccc(NC(=O)N(C)C)c(C(=O)OCC(=O)NC(C)C(C)C)c1 (stereo not drawn) | -14.9
Cc1noc(C)c1CNC(=O)Nc1ccc(N2CCSCC2)cc1 | -1.61
N#CC1(NC(=O)c2ccc(F)cc2OC(F)F)CCOCC1 | 2.24
CCOC(=O)C(C)NC(=O)CCc1ccc(F)cc1 (stereo not drawn) | -9.92
COCCN(C)CC1CCCN1S(=O)(=O)c1cc(C)oc1C (stereo not drawn) | 0.729
COc1cc(CNc2nc(N3CCOCC3)ns2)cc(OC)c1OC | -5.23
COc1ccc(CC(=O)N2CCC(c3nncn3C)CC2)cc1F | 2.01
CN(CC(=O)Nc1ccccc1C(=O)NC1CC1)Cc1ccccc1Cl | -8.18
Cc1cccc(NC(=O)CN(C)C(=O)c2ccc(-n3cccc3)nc2)n1 | -4.4
COc1c(C2CCCN2CC(=O)N2CCCCC2)c(C)nn1C (stereo not drawn) | 0.113
COC(=O)N1CCC(Nc2ccc(Cl)c(C#N)n2)CC1 | 1.96
Cc1ccc(CCC(=O)N2CCn3c(nnc3C(C)C)C2)cc1Cl | -5.45
CC(C)c1n[nH]c(C2CN(C(=O)COc3ccc(F)cc3)CCO2)n1 (stereo not drawn) | -5.7
O=C(NCCn1ccnc1)C1(c2ccc3c(c2)OCCO3)CCCC1 | -4.38
Cc1cc(C)n(-c2cncc(N3CCC(C(=O)N(C)C)CC3)n2)n1 | -16
CCOC(=O)COc1cccc(NC(=O)C2COCCO2)c1 (stereo not drawn) | 7.01
c1cc(C2CCN(Cc3nc(-c4ccsc4)no3)CC2)[nH]n1 | 8.44
Cc1c(C(C)NC(=O)C2CCCCC2)cnn1C (stereo not drawn) | -4.79
CCc1nnc2n1CCN(C(=O)c1ccc3c(c1)[nH]c(=O)n3C)C2 | -3.22
Cc1cn(-c2ccccc2)nc1NS(=O)(=O)c1cc(C(=O)O)sc1C | -4.87

Structure (SMILES) | cytotoxicity at 10 µM [%]
Cc1nc(C)n(CC2CCCN2CC(=O)NCCC#N)n1 (stereo not drawn) | -2.78
O=C(NCc1cccnc1)NCC(O)c1cccc(C(F)(F)F)c1 (stereo not drawn) | -2.64
Cn1cnnc1-c1ccnc(NCc2ccc(Br)cc2)c1 | 2.87
CC(CNC(=O)c1nc(N2CCOCC2)ncc1Cl)c1ccccc1 (stereo not drawn) | 0.666
NC(=O)c1cccc(OCCC(=O)NC2CCc3c(F)cccc32)c1 (stereo not drawn) | 9.86
O=C(c1coc2ccccc12)N1CCCC1 | -1.15
CCN(CC(=O)Nc1c(C)nn(C)c1C)CC(O)c1ccc(C)cc1 (stereo not drawn) | -8.14
CC(C)(O)CNC(=O)c1sccc1Br | -5.58
CN1CC(C(=O)NC2(c3ccc(Cl)cc3)CCOCC2)CC1=O (stereo not drawn) | 13.8
Cc1nc(C2CCCN2C(=O)c2ccc(=O)n(C)n2)no1 (stereo not drawn) | -2.64
Cc1nccc(CNC(=O)NCC(C)Oc2ccccc2F)n1 (stereo not drawn) | -13.2
Cc1noc(C)c1CN(C)C(=O)COc1cccc(C#N)c1 | 5.3
Cc1ccc(C)c(CS(=O)(=O)CC(=O)NC(C)c2ccc(F)cc2F)c1 (stereo not drawn) | 9.71
O=C(c1c(O)cnc2ccccc12)N1CCCSCC1 | -9.7
CCNC(=O)CCC(=O)Nc1nc(C)c(Cc2ccc(F)cc2)s1 | 6.68
CC(C)c1nncn1CCNC(=O)c1ccc(Cl)cc1O | -5.01
O=C(NCC[S+]([O-])c1ccccc1)NCC(F)(F)F (stereo not drawn) | -1.09
CCCNC(=O)Nc1cc2c(cc1SC)OCCO2 | -19
COc1ccc(OC)c(CNCCc2cc(F)cc3c2OCOC3)c1 | -8.08
COc1ncccc1CN1CCn2c(Cn3cncn3)cnc2C1 | -3.17
Cc1cc2[nH]c(CN3CCCCC3c3cccc(F)c3)cc(=O)n2n1 (stereo not drawn) | 1.29
CC(C)N(C)C(=O)Cn1ncc(N(C)CCc2ccccc2)cc1=O | 0.562
Fc1cccc(C2(CNC3CCOC4(CCOCC4)C3)CCOCC2)c1 (stereo not drawn) | 0.616

Structure (SMILES) | cytotoxicity at 10 µM [%]
Cc1csc(CNc2nc3c(s2)c(C)nn3C)n1 | -109
CN(Cc1nc(COc2ccccc2)no1)CC1Cc2ccccc2O1 (stereo not drawn) | -4.4
Cc1c[nH]c(CN2CC[C@@]3(O)CCN(C(=O)C4CCCC4)C[C@H]3C2)n1 | 3.11
CCOCc1nc2c(c(NC(COC)c3ccccn3)n1)CCNCC2 (stereo not drawn) | -3.21
NCC1Cc2cc(-c3cnccn3)cc(Cl)c2O1 (stereo not drawn) | 6.82
NC(=O)CN1CCCC(C(=O)N2CCC(O)(Cc3ccccc3)CC2)C1 (stereo not drawn) | -7.36
Cc1cc(NC2CCN(c3ccc(F)cc3)CC2)n2nc(C)cc2n1 | -0.527
Cc1ccc(CN2CCN(c3ncccc3Cl)CC2CCO)cc1 (stereo not drawn) | -1.04
CCc1cc(NC2CCN(Cc3ccccc3F)CC2)n2nccc2n1 | -6
CCC[C@@H]1CN(C(=O)c2ccccc2-c2ncc[nH]2)C[C@H]1N(C)C | -3.17
CN(CC1CCCCO1)c1nncc(-c2cccc(F)c2)n1 (stereo not drawn) | 8.01
Cc1cccc(=O)n1CCCNc1nc(N(C)C)nc2c1CCNCC2 | -10.2
O=C(c1ccc2sccc2c1)N1CCC(C(=O)O)(n2ccnc2)CC1 | 2.69
COc1ccc(C(=O)NCc2cc(N3CCOCC3)ncn2)o1 | 4.39
COc1cc(C(=O)N2CCC(O)(CN3CCOCC3)C(C)(C)C2)ccn1 (stereo not drawn) | -9.61
COC(C)(C)CC(C)NCc1cn2ccccc2n1 (stereo not drawn) | -3.48
OC1CCN(c2ccnc(NCCN3CCc4ccccc4C3)n2)C1 (stereo not drawn) | -11.8
CC(C)n1cnnc1CN(C)CC1CCCNC1 (stereo not drawn) | 3.05
CCOCCn1c(=O)[nH]c2cc(C(=O)N(C)Cc3ccno3)ccc21 | -1.79
CCC(C(=O)NCc1nc(C)cc(C(F)(F)F)n1)n1cccn1 (stereo not drawn) | -17.1
CCN(CC)Cc1cc(C(=O)N2CCC3(CCN(C)CC3)C2)c(C)o1 | 4.92
CCN1CCN(C(=O)c2cnc(Cc3c(Cl)cccc3Cl)nc2O)CC1 | 2.57
CCN(Cc1cc(-c2ccccn2)no1)C1CCS(=O)(=O)C1 (stereo not drawn) | -14.9

Structure (SMILES) | cytotoxicity at 10 µM [%]
O=S(=O)(Nc1ccc2c(c1)OCCO2)N1CCCCC1 | 3.96
CCc1cn[nH]c1C1CCCN(C(=O)c2noc(C)c2COC)C1 (stereo not drawn) | -1.67
CC(C)n1cnnc1CN(C)C(=O)c1ccccc1N1CCOCC1 | 1.47
COc1ccccc1OC1(C(=O)O)CCN(c2nccnc2C)CC1 | -10.4
CN1CCC(CCNC(=O)c2ccc(N(C)S(C)(=O)=O)cc2Cl)CC1 | -10.1
CCN(Cc1ccc2c(c1)OCCO2)C(=O)NCCc1cnn(C)c1 | -3.72
CCOC(=O)c1sc2ccsc2c1CNS(C)(=O)=O | -12
CCC(=O)Nc1ccc2c(ccn2CC(=O)N(CC)CC)c1 | -12.2
Cc1nnc(CN2CCCC(c3cc(C(N)=O)[nH]n3)C2)o1 (stereo not drawn) | -7.32
CCN(Cc1ccc(OC)c(F)c1)C(=O)c1ccc(C)[nH]c1=O | -8.08
Cc1ccc(OCCNC(=O)C(C)n2cncn2)cc1 (stereo not drawn) | -3.53
O=C(COCC1CC1)N1CCCC(n2cccn2)C1 (stereo not drawn) | 4.6
O=C(CCOc1cccc(F)c1)N1CCCC(n2cncn2)C1 (stereo not drawn) | -0.192
Cn1cnnc1C1CCCN(C(=O)c2ccccc2Cl)C1 (stereo not drawn) | 3.59
CCOc1ncccc1C(=O)N(C)Cc1ncc(C)c(OC)c1C | 3.06
Cc1n[nH]c(C)c1NC(=O)CN1CCOC(Cn2cccn2)C1 (stereo not drawn) | -2.82
CC(C)C(C)NC(=O)c1ncn2c1CN(C)S(=O)(=O)c1ccccc1-2 (stereo not drawn) | -132
CN(C)C(=O)Cn1c2c(ccc1=O)CC(NCc1ccoc1)CC2 (stereo not drawn) | 16.5
Cc1ccc(CN2CCc3c(C(=O)N(C)C)nn(C)c3C2)s1 | -12.4
O=C1NCC2=Nc3ccccc3NC(c3ccccc3)C12 (stereo not drawn) | 1.14
CCCSCC(=O)N1C[C@@H]2CC[C@H]1CN(Cc1cccnc1)C2 | 1.64
